H9c2 TAG inh – inhibitors of triacylglycerol accumulation; H9c2 cells, Nile Red lipid (TAG) fluorescence; cells loaded with 200 µM oleic acid; inhibition, % at 12.5 µM; 230,000 compounds, 0.66% hits;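 active = pattern-corrected inhibition of lipid staining of at least 50% with the nuclear-stain viability signal not falling by more than 50%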
SMARCA2 activ – SMARCA2 function activation, primary screen | activation, % at 9.1 µM | MG213 cells, MMTV-luciferase reporter, dexamethasone, overnight | 370,000 compounds, 1% hits; in the data active = activation above about 7.8%
Tb MetRS inh – Trypanosoma brucei MetRS inhibition. purified T. brucei MetRS, ATP depletion, Kinase-Glo luminescence. inhibition, % at 11.9 µM. 360,000 compounds, 0.4% hits;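 active = inhibition above a per-plate cutoff of the control wells' mean inhibition plus 3 SD, cut at about 5.5% in these data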
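assay system = parasite MetRS enzyme | timing = 15 min preincubation, 2 h reaction, all 25 °C | evaluation = percent inhibition relative to median high and low control wells | medium = HEPES buffer containing pyrophosphatase, BSA, spermine, DTT | compound = single dose, 11.9 µM final nominal, 0.9% final DMSO | detection = Kinase-Glo luminescence, ATP depletion format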
Efflux pump inh – blocks antifungal efflux pumps in multiplex yeast assay; AID 485275; 330,000 compounds, 0.44% hits; S. cerevisiae Candida pump triplex, Nile Red efflux; inhibition, % at 10 µM;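 active = plate passing quality check with inhibition over a set limit, or well fluorescence over plate mean plus 4 SD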;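 note: Nile Red retained in pooled yeast measured as flow cytometry median fluorescence; higher means more Nile Red kept so more efflux inhibition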
AHR act – human AHR activation; P35869; AHR-responsive luciferase reporter cells, luminescence; activation, % at 5 µM; 320,000 compounds, 2.5% hits; in the data active = activation above about 47%
Target sequence (P35869 whole entry, looked up): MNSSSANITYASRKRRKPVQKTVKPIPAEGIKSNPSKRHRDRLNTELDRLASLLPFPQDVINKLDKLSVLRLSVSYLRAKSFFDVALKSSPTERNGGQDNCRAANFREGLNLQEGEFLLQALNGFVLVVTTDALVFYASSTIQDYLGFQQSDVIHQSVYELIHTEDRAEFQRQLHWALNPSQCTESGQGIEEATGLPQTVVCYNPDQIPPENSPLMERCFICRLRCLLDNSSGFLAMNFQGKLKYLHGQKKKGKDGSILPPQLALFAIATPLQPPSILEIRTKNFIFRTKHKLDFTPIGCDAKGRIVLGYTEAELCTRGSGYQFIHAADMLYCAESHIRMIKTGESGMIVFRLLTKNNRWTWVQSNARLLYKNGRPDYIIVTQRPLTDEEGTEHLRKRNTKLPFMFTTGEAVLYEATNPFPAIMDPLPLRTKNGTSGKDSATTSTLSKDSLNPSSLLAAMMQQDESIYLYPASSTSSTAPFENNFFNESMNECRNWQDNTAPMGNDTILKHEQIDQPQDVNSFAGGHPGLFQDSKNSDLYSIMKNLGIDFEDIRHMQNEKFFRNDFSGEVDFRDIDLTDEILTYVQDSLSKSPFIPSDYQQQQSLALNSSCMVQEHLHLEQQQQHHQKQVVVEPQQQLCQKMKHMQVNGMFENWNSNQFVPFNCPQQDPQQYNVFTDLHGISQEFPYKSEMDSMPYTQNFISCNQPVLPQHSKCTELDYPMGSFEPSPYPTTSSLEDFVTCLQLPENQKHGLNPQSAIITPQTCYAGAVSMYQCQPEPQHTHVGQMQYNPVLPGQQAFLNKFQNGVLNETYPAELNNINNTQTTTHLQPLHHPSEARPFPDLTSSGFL
A number is an active result; n = inactive; x = not tested or not shown; ! = a repeat was not active. Only some compounds are listed: those with a hit (about 4.1% of all), similar ones and a draw of the others.

SMILES	H9c2 TAG inh	SMARCA2 activ	Tb MetRS inh	Efflux pump inh	AHR act
COc1ccc(S[C@]2(C(=O)N3CCCC3)CC(=O)N(c3ccc4c(ccn4C)c3)[C@@H]2c2ccc(OC)cc2)cc1	x	n	x	x	x
CCC(=O)N1CCC(C(=O)NC2CCCc3ccccc32)CC1 (centres undefined)	x	n	x	x	x
O=C(Nc1csc([N+](=O)[O-])c1)Nc1c(Cl)cccc1Cl	n	n	n	n	n
CCC(=O)Nc1ccc(C(=O)CSc2nc3ccccc3cc2CC)cc1	x	n	n	n	51
COc1ccc2oc(-c3ccc(NC(=O)c4ccc(N5CCOCC5)c([N+](=O)[O-])c4)cc3)nc2c1	x	n	n	n	n
O=S(=O)(c1ccc(Cl)cc1)N1CCN(Cc2ccc(O)c3ncccc23)CC1	53	n	n	n	n
COc1ccc(C(C)(C)C)cc1N1C(=O)[C@@H]2CSCCS(=O)(=O)N2C1=O	x	n	x	x	x
Nc1cc(Nc2ccc(Br)cc2)nc(N)n1	n	n	n	n	62
O=[N+]([O-])c1cc(-c2cnc3ccccc3n2)ccc1Oc1ccc(Cl)cc1	x	n	n	n	50
COCC#Cc1ccc(CC[C@H]2O[C@H]3CC[C@@H](CO)O[C@H]3C[C@H]2n2cc(C(C)(C)O)nn2)cc1	x	n	x	x	x
Cc1cccc(N=c2c([N+](=O)[O-])nn(-c3ccc(Cl)cc3)n2O)c1	n	n	n	n	62
Cc1cccc2c1[nH]c1nc(N/N=C\c3ccco3)nnc12	x	n	x	n	79.2
O=C(COc1cccc2c1CCN(Cc1ccccc1F)C2=O)N1CCCCC1	n	n	n	n	n
COc1ccccc1C(CNC(=O)c1ccc(S(=O)(=O)NCc2ccco2)cc1)N(C)C (centres undefined)	x	n	n	n	n
CCCC[C@H]1C2CC(OC(=O)Nc3ccccc3OC)C(C2)[C@H]2CCCCN21 (some centres undefined)	x	n	x	x	x
Nc1c(Cl)c(Cl)nc(C(=O)OCC(=O)NCc2ccccc2)c1Cl	n	n	n	n	n
COC(=O)N/N=C/c1cn(Cc2ccccc2F)c2ccccc12	n	n	n	n	57.6
O=C(Nc1nc2cc3c(cc2s1)OCCO3)c1cccc(N2C(=O)CCC2=O)c1	n	n	n	n	52
O=C(NNc1nc2cc3c(cc2s1)OCO3)c1cccc(F)c1	n	n	n	n	77
CCCN1C(=O)/C(=C/c2c(NCCCOC(C)C)nc3c(C)cccn3c2=O)SC1=S	n	x	n	n	n
Cc1nc(Sc2ccccc2)c(C#N)cc1-c1ccccc1	x	x	n	n	n
CCCCN(C(=O)CCC(=O)Nc1cc(C)on1)C(C(=O)NC(C)(C)C)c1ccccc1Cl (centres undefined)	x	n	n	n	n
O=[N+]([O-])c1ccc(Sc2cccc[n+]2[O-])c2nonc12	102	n	n	x	x
COc1ccc(CC(C)NCC(O)c2ccc(O)c(NC=O)c2)cc1 (centres undefined)	n	19.8!	n	x	x
COC(=O)[C@]12C[C@H](CC(=O)NCc3ccc(C)o3)C(=O)N(Cc3ccccc3)C1=C[C@H](C1CCCC1)O[C@@H]2C	x	n	x	x	x
SMILES	H9c2 TAG inh	SMARCA2 activ	Tb MetRS inh	Efflux pump inh	AHR act
CCSc1nnc2nc3[nH]c4c(C)cccc4c3nn12	x	n	n	n	54.4
Cc1ccc2[nH]c(=O)c(-c3nc4ccccn4c3NCc3ccco3)cc2c1	x	n	n	n	48
O=C(Nc1ccccc1)c1cc2ccccc2c(=O)s1	x	n	n	n	n
c1ccc2sc(-c3ccc4c(c3)OCO4)nc2c1	x	x	n	n	65
COC(=O)N/N=C/c1cn(CCCOc2ccccc2)c2ccccc12	x	n	n	n	n
Cc1nn(-c2ccc(Cl)cc2)c(=O)c2c(C)noc12	n	n	n	n	78.1
Cc1ccc(NS(=O)(=O)c2ccc(N/N=C/c3ccncc3)c([N+](=O)[O-])c2)c(C)c1	x	n	n	n	48
CCn1cc([N+](=O)[O-])c(C(=O)N2N=C(c3ccc4ccccc4c3)CC2c2ccccc2O)n1 (centres undefined)	71	n	n	n	n
COc1ccc(N2C(=O)c3n[nH]c(C)c3C2c2ccc(F)cc2)cc1 (centres undefined)	x	n	x	x	x
c1ccc(CNc2nc3ccccc3n3cnnc23)nc1	n	n	n	n	50
COc1ccc(NC(=O)c2ccco2)cc1NC(=O)c1ccc(Br)o1	x	n	n	n	58
Cc1ccccc1/C=C/c1nc2ccccc2c(=O)[nH]1	n	n	n	n	70
O=C(NCc1ccc(Cl)cc1)C1C2C=CC3(CN(Cc4ccccc4)C(=O)C13)O2 (centres undefined)	x	n	x	x	x

Assay outcomes: PubChem BioAssay, several laboratories
